Results from ChEMBL document CHEMBL1149737, “Brominated polyacetylenic acids from the marine sponge Xestospongia muta: inhibitors of HIV protease” (J Nat Prod, 1992).
Activity calls are given as the source filed them. The rule behind the calls is not given here.

Experiments:
Protease = Protease (Human immunodeficiency virus 1, UniProt Q9YQ12); experiment: Inhibition of HIV1 protease-mediated proteolysis of rabbit muscle lactate dehydrogenase by spectrophotometry; assay type: single protein
Summary of the method: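 Purified HIV-1 protease (0.8 µg) with rabbit muscle LDH (0.5–2 mg/ml) in 80 mM Na acetate pH 4.7, 1 mM EDTA, 1 mM DTT, 0.2 M NaCl, 37°, 10–60 min. Aliquots were diluted into 0.1 M K phosphate pH 7.0, 30 min RT. Residual LDH was read as NADH loss at 340 nm (7.6 mM pyruvate, 0.2 mM NADH, 37°) from initial slopes. Controls lacked protease.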

[1] = target: T1, ATP-citrate synthase (Rattus norvegicus) (UniProt P16638); experiment: Inhibition of rat ATP citrate lyase at 100 ug/ml
T1 sequence (whole entry): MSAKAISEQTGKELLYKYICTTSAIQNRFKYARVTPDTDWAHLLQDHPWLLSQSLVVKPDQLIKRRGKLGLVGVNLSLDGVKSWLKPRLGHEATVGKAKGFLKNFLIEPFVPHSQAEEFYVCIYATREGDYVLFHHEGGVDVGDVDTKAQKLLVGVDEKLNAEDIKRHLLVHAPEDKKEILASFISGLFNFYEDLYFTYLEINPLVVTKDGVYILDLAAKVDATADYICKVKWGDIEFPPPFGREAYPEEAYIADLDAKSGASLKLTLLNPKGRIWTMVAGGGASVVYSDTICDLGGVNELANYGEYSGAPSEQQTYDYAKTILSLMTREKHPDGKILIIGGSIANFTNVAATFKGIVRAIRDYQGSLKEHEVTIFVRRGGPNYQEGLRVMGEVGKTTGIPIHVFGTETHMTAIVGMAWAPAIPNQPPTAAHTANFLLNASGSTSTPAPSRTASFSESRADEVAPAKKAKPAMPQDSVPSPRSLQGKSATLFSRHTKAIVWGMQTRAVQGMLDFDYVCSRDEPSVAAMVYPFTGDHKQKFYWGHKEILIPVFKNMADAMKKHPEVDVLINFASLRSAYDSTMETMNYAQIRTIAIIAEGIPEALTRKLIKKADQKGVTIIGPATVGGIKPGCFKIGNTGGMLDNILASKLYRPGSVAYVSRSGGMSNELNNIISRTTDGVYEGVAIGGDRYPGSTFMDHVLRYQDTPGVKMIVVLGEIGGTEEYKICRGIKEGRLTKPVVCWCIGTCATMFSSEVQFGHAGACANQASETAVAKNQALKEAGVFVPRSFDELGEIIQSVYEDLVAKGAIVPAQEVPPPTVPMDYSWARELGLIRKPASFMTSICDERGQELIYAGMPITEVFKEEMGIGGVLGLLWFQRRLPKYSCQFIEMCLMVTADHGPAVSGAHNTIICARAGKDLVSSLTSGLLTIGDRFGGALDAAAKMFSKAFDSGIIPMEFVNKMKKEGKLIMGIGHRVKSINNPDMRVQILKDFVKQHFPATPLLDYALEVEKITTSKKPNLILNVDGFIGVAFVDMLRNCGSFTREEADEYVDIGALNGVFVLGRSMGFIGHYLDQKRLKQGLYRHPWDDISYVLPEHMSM

Sus scrofa = organism: Sus scrofa; experiment: Inhibition of pig malic dehydrogenase at 100 ug/ml
MOLT-4 = experiment: Cytotoxicity against human MOLT4 cells; assay type: functional, cell-based

Chain of Protease (Q9YQ12 whole entry): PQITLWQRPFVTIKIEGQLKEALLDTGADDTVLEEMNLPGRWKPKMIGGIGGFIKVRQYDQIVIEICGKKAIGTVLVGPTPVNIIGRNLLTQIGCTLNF

COC(=O)CCCC#CC#C/C=C/CCCCCC/C=C/Br
IC50 (Protease): 10 µM | Activity [1]: inactive | Activity (Sus scrofa): inactive | Activity (MOLT-4): Active

O=C(O)CCCC#CC#C/C=C/CCCC/C=C/C#CBr
IC50 (Protease): 7 µM | Activity [1]: inactive | Activity (Sus scrofa): inactive | Activity (MOLT-4): Active

O=C(O)CCCC#CC#C/C=C/CC/C=C/C#C/C=C/Br
IC50 (Protease): 6 µM | Activity [1]: inactive | Activity (Sus scrofa): inactive | Activity (MOLT-4): Active

O=C(O)CCCC#C/C=C/CCCC/C=C/C#C/C=C/Br
IC50 (Protease): 10 µM | Activity [1]: inactive | Activity (Sus scrofa): inactive | Activity (MOLT-4): Active

O=C(O)CCCC#CC#C/C=C/CCCCCC/C=C/Br
IC50 (Protease): 12 µM | Activity [1]: inactive | Activity (Sus scrofa): inactive | Activity (MOLT-4): Active

O=C(O)CCCC#CC#C/C=C/CCCCC#C/C=C/Br
IC50 (Protease): 8 µM | Activity [1]: inactive | Activity (Sus scrofa): inactive | Activity (MOLT-4): Active
